Screening data from PubChem BioAssay.
Shown are actives, neighbours in structure and some others; about 4% of the full set was active somewhere.
TAAR1 antagonist: human TAAR1 antagonists, primary screen, Fluo-8 calcium fluorescence, CHO RD-HGA16 cells; AID 624466, 2012; inhibition, % at 3 µM; hit rate 1.5% among 360,000; antagonist; Trace amine-associated receptor 1 (Homo sapiens), Q96RJ0;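 active = inhibition above a per-plate cutoff, the mean inhibition of test compounds on that plate plus 3 SD, cut at about 49% in these data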;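 also: 0% = DMSO plus EC80 beta-PEA response and 100% = DMSO alone without agonist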
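Test system – hTAAR1-expressing CHO RD-HGA16 cells, Gα16-coupled · Also added – β-PEA at EC80 concentration, post-compound challenge · Compound – 3 µM, single point · Incubation – dye loading 75 min at 37 °C, then 30 min room temperature · Measured by – Fluo-8 intracellular calcium dye fluorescence, real-time kinetic reads · Benchmarks – vehicle and agonist controls · Replicates – singlicate, one well per test compound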
MPTP block: mitochondrial permeability transition pore inhibitors, primary screen, biochemical, isolated mouse mitochondria, absorbance | Ca2+ swelling absorbance, 30 min | inhibition, % at 10 µM | hit rate 1.4% among 360,000;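 active = inhibition of 50% or more, scaled per plate between neutral and stimulator controls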;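 also: 0% = DMSO wells given calcium and 100% = 1 mM EGTA wells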
DAGLB inh: DAGLB lipase inhibitors, primary screen, biochemical, fluorescence, HTS | Diacylglycerol lipase-beta (Homo sapiens), Q8NCG7 | HEK293T DAGLB membrane lysate, EnzChek fluorogenic substrate | inhibition, % at 5.17 µM | hit rate 0.059% among 340,000; in the data active = inhibition above about 34%;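 also: 0% = enzyme with vehicle and 100% = wells lacking enzyme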
TAAR1 ag: human TAAR1 agonists, primary screen, Fluo-8 calcium fluorescence, CHO RD-HGA16 cells; Trace amine-associated receptor 1 (Homo sapiens), Q96RJ0; vehicle wells 0%, saturating PEA agonist 100%; activation, % at 3 µM; hit rate 0.99% among 360,000;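 active = activation above the mean activation of all test compounds in the run plus 3 SD, cut at about 38% in these data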
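Test system: RD-HGA16 (CHO) cells co-expressing Gα16 and hTAAR1; dosing: one-point dosing at 3 µM (nominal); timing: 17-24 h seeding, 75 min 37 °C dye, 30 min RT; signal: kinetic Fluo-8 calcium fluorescence; read-out basis: % activation relative to PEA EC100 response; controls: DMSO and PEA EC100; replicates: n 1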
GPR7 antag: GPR7 receptor antagonists, primary screen, cell-based, fluorescence, single concentration; Neuropeptides B/W receptor type 1 (Homo sapiens), P48145; GPR7-expressing cells, fluorescence antagonist assay; inhibition, % at 4.4 µM; hit rate 1.1% among 290,000; AID 1861, 2009; in the data active = inhibition above about 16%, passing the limit was not always enough;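 also: cells stimulated with the agonist NPW; 0% = agonist with vehicle and 100% = vehicle without agonist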
Target sequence (P48145 whole entry, looked up): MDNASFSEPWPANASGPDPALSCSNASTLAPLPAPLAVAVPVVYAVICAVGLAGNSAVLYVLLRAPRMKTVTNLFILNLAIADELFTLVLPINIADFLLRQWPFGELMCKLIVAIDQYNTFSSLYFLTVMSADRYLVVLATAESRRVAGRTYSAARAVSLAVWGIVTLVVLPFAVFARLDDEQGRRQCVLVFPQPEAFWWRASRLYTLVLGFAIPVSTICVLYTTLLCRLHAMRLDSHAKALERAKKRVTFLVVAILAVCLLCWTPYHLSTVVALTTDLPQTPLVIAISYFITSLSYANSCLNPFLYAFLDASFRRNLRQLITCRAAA
TAAR1 ag confirm: human TAAR1 agonists, retest of hits, confirmation, Fluo-8 calcium fluorescence, CHO RD-HGA16 cells. shares compounds with TAAR1 ag. hit rate 82% among 2,400. activation, % at 3 µM. AID 651783, 2012. scaled: DMSO 0%, maximal phenethylamine 100%;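 active = activation above a cutoff set at the run's mean compound activation plus 3 SD, cut at about 39% in these data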
Ga16 nonsel ag: nonselective calcium mobilization agonists, CHO-Ga16 cells, counter-screen for hTAAR1 agonist project, cell-based, fluorescence, CHO-Ga16 parental line. shares compounds with TAAR1 ag. Fluo-8 calcium fluorescence; normalized to maximal ATP response, DMSO zero. activation, % at 3 µM. hit rate 50% among 2,400. AID 651787, 2012;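 active = activation above the run cutoff, the mean activation over all tested wells plus 3 SD, cut at about 12% in these data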;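 also: 0% = DMSO wells and 100% = maximal ATP response on the peak over basal ratio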
TAAR1 desensitize: TAAR1 desensitization by agonist hits, confirmation, counter-screen for TAAR1 agonist project, cell-based, fluorescence, tachyphylaxis; shares compounds with TAAR1 ag; CHO RD-HGA16 hTAAR1, Fluo-8 calcium, beta-PEA response inhibition; inhibition, % at 3 µM; hit rate 46% among 2,400; AID 651951, 2012;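 active = inhibition above the run cutoff, the mean inhibition of all test compounds plus 3 SD, cut at about 49% in these data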;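 also: beta-PEA stimulus applied at its EC80; loss of beta-PEA calcium signal after compound pretreatment read as receptor desensitization; 0% = DMSO with beta-PEA at EC80 and 100% = DMSO alone without agonist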
Ga16 nonsel ant: inhibition of ATP-evoked calcium response in CHO-Ga16 cells, counter-screen for TAAR1 agonist project, cell-based, fluorescence; shares compounds with TAAR1 ag; hit rate 39% among 2,400; inhibition, % at 3 µM; CHO-Ga16 ATP-induced calcium, Fluo-8 fluorescence; AID 651952, 2012;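 active = inhibition above the plate's mean compound inhibition plus 3 SD, computed per plate, cut at about 22% in these data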;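 also: 0% = EC80 ATP with DMSO and 100% = DMSO wells without ATP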
Numbers without * were called inactive; nt = no result given.

SMILES | TAAR1 antagonist | MPTP block | DAGLB inh | TAAR1 ag | GPR7 antag | TAAR1 ag confirm | Ga16 nonsel ag | TAAR1 desensitize | Ga16 nonsel ant
O=C(N[C@@H](Cc1ccccc1)c1nc2ccccc2[nH]1)c1ccc([N+](=O)[O-])cc1 | 8 | nt | nt | -3 | nt | nt | nt | nt | nt
O=C(Nc1cccc(C(=O)Nc2ccc(Cl)cn2)c1)c1ccccc1 | 86* | 0 | -4 | 87* | -8 | 3 | 7 | 26 | 17
O=C1c2cccc3cccc(c23)C(=O)N1Cc1cccnc1 | -51 | 3 | 1 | 2 | -11 | nt | nt | nt | nt
CCNC(=S)NCc1ccc(Cl)cc1 | 4 | -2 | 1 | 17 | -5 | nt | nt | nt | nt
Cn1c(NCCc2ccccc2)cc(=O)n(C)c1=O | nt | -3 | -1 | nt | -16 | nt | -1 | nt | 11
O=C(Nc1ccncc1)c1ccc(Cl)c(Cl)c1 | 1 | 2 | -3 | 56* | -9 | 42* | 19* | 8 | 6
Cc1ccc(S(=O)(=O)C2(C(=O)NCCc3ccccc3)CC2)cc1 | 2 | 4 | -4 | 50* | -4 | 82* | 0 | 35 | 5
CCC(c1nnnn1-c1ccc2c(c1)OCCO2)N1CCN(Cc2c(F)cccc2Cl)CC1 (centres undefined) | 8 | 0 | nt | -1 | nt | nt | nt | nt | nt
CNCCc1ccccn1 | 58* | 0 | 2 | 81* | 2 | 92* | 0 | 82* | 4
COc1ccccc1C(=O)NC(=S)/C=C1/N(C)c2ccccc2C1(C)C | 15 | 3 | 27 | 0 | -14 | nt | nt | nt | nt
CCCCCCCCN1C(=O)[C@@H](CC(=O)N2CCC(c3ccccc3)CC2)C[C@@]2(C(=O)OC)C1=C[C@H](C1CCCC1)O[C@@H]2C | -27 | nt | nt | 1 | nt | nt | nt | nt | nt
O=C1NC[C@H](CCCCN2C[C@H](Cc3ccc(O)cc3)N(CCc3ccccc3)C(=O)C2=O)N(Cc2ccccc2)C1=O | -9 | 0 | nt | 2 | nt | nt | nt | nt | nt
COc1ccc(C(=O)CC(=O)C(=O)Nc2cccc([N+](=O)[O-])c2C)cc1 | 8 | 4 | 2 | 71* | -4 | 83* | 62* | 35 | 23*
Nc1nc(CN2CCc3ccccc3C2)nc(Nc2ccccc2)n1 | 19 | 0 | 3 | 59* | -13 | 85* | 1 | 47 | 10
COc1ccc(C(=O)NC(=S)NNC(=O)[C@H]2C[C@@H]2c2ccccc2)cc1OC | 49* | -1 | -5 | 121* | -12 | 90* | 70* | 70* | 43*
COC(=O)[C@]12C[C@H](CC(=O)NCCc3ccccc3OC)C(=O)N(Cc3ccc4c(c3)OCO4)C1=C[C@H](COCc1ccccc1)O[C@@H]2C | nt | nt | nt | nt | nt | nt | 6 | nt | 12
CC(O)(c1cccnc1)c1nc(-c2cccc3cccnc23)cs1 (centres undefined) | -21 | 0 | nt | -1 | nt | nt | nt | nt | nt
C=CC[C@@H](CC(=O)N[C@@H](CO)Cc1ccccc1)C(=O)N[C@H](COC(=O)[C@@H](CC=C)CC(=O)OC(C)(C)C)Cc1c[nH]c2ccccc12 | 39 | -1 | 1 | 4 | nt | nt | nt | nt | nt
